{"source": "ChEMBL document CHEMBL1123359", "about": "“3,4-Dihydro-2-phenyl-2H-pyrano[2,3-b]pyridines with potent antirhinovirus activity” (1986)", "key": {"[1]": {"tested_on": "Human rhinovirus 1A", "experiment": "Concentration required to reduce Rhino virus type 1A induced plaque formation in HeLa cell culture to 50% of control", "type": "functional", "settings": "read-out: ID50 (the source's name)", "how_it_was_run": "(§1)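 HeLa monolayers were grown at 36 °C in Eagle's MEM with Earle's salts, 1% antibiotic and 7-10% heat-inactivated fetal calf serum, with serum cut to 1-2% for maintenance. Plaque reduction cultures were incubated 48-72 h at 33 °C. RV-1A was propagated in HeLa; RV-9 was ATCC VR489.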"}, "[2]": {"tested_on": "Human rhinovirus sp.", "experiment": "Concentration required to reduce Rhino virus type 9 induced plaque formation in HeLa cell culture to 50% of control", "type": "functional", "settings": "read-out: ID50 (the source's name)", "how_it_was_run": "as §1"}, "[3]": {"tested_on": "Human rhinovirus sp.", "experiment": "Concentration required to reduce Rhino virus type 64 induced plaque formation in HeLa cell culture to 50% of control", "type": "functional", "settings": "read-out: ID50 (the source's name)", "how_it_was_run": "as §1"}, "[4]": {"tested_on": "HeLa", "experiment": "Lowest concentration at which the effect on HeLa cell colony formation became apparent.", "type": "functional, Homo sapiens", "how_it_was_run": "(§2)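 The assay scored effects of compound on the growth and morphology of HeLa cell colonies. HeLa stocks were kept in Eagle's MEM with Earle's salts, 1% antibiotic and 7-10% heat-inactivated fetal calf serum at 36 °C. The value is the lowest concentration at which a colony effect became apparent.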"}, "[5]": {"tested_on": "HeLa", "experiment": "Concentration required to reduce Rhino virus type 1A induced plaque formation in HeLa cell culture to 50% of control; The highest concentration tested failed to provide 50% protection.", "type": "functional", "settings": "Homo sapiens, read-out: ID50 (the source's name)", "how_it_was_run": "as §1, with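 “VR489. Plaque counts as % of compound-free control were plotted against log concentration, and the 50% point was found by linear regression.” for “VR489.”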"}, "[6]": {"tested_on": "HeLa", "experiment": "The cell growth inhibition ( CGI) concentration denotes the lowest concentration at which the effect on HeLa cell colony formation became apparent.", "type": "functional, Homo sapiens", "how_it_was_run": "as §2"}, "[7]": {"experiment": "Activity against mengovirus.; No activity", "type": "functional"}, "[8]": {"experiment": "Activity against polio type 2; No activity", "type": "functional"}, "[9]": {"tested_on": "HeLa", "experiment": "Concentration required to reduce Rhino virus type 9 induced plaque formation in HeLa cell culture to 50% of control; The highest concentration tested failed to provide 50% protection.", "type": "functional", "settings": "Homo sapiens, read-out: ID50 (the source's name)", "how_it_was_run": "as §1, with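 “VR489. Plaque counts as % of compound-free control were plotted against log concentration, and the 50% point was found by linear regression.” for “VR489.”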"}, "[10]": {"tested_on": "HeLa", "experiment": "Concentration required to reduce Rhino virus type 64 induced plaque formation in HeLa cell culture to 50% of control; The highest concentration tested failed to provide 50% protection.", "type": "functional", "settings": "Homo sapiens, read-out: ID50 (the source's name)"}}, "note": "The source made the active and inactive calls. The calls are words filed in the database; no cut-off is given here.", "data": [{"smiles": "Cc1ccc(C2CCc3cc(Br)cnc3O2)cc1", "note": "(stereo unspecified)", "values": [{"measurement": "IC50", "setting": "[1]", "value": 70, "unit": "nM"}, {"measurement": "IC50", "setting": "[2]", "value": 390, "unit": "nM"}, {"measurement": "IC50", "setting": "[3]", "value": 230, "unit": "nM"}]}, {"smiles": "C[S+]([O-])c1cnc2c(c1)CCC(c1ccc(Cl)c(Cl)c1)O2", "note": "(stereo unspecified)", "values": [{"measurement": "IC50", "setting": "[1]", "value": 260, "unit": "nM"}, {"measurement": "IC50", "setting": "[2]", "value": 30, "unit": "nM"}, {"measurement": "IC50", "setting": "[3]", "value": 9, "unit": "nM"}]}, {"smiles": "Clc1ccc(C2CCc3cc(Cl)cnc3O2)cc1", "note": "(stereo unspecified)", "values": [{"measurement": "IC50", "setting": "[1]", "value": 700, "unit": "nM"}, {"measurement": "IC50", "setting": "[2]", "value": 640, "unit": "nM"}, {"measurement": "CGI", "setting": "[4]", "value": 35, "unit": "µM"}, {"measurement": "IC50", "setting": "[3]", "value": 110, "unit": "nM"}]}, {"smiles": "CCCCSc1cnc2c(c1)CCC(c1ccc(Cl)c(Cl)c1)O2", "note": "(stereo unspecified)", "values": [{"measurement": "IC50", "setting": "[1]", "value": 2830, "unit": "nM"}, {"measurement": "IC50", "setting": "[2]", "value": 6300, "unit": "nM"}, {"measurement": "IC50", "setting": "[3]", "value": 1390, "unit": "nM"}]}, {"smiles": "Clc1ccc(C2CCc3cc(Br)cnc3O2)cc1", "note": "(stereo unspecified)", "values": [{"measurement": "IC50", "setting": "[1]", "value": 30, "unit": "nM"}, {"measurement": "IC50", "setting": "[2]", "value": 30, "unit": "nM"}, {"measurement": "IC50", "setting": "[3]", "value": 30, "unit": "nM"}]}, {"smiles": "CS(=O)(=O)c1cnc2c(c1)CCC(c1ccccc1)O2", "note": "(stereo unspecified)", "values": [{"measurement": "IC50", "setting": "[5]", "value": "> 17", "unit": "µM"}]}, {"smiles": "Brc1cnc2c(c1)CCC(c1ccccc1)O2", "note": "(stereo unspecified)", "values": [{"measurement": "IC50", "setting": "[1]", "value": 410, "unit": "nM"}, {"measurement": "IC50", "setting": "[2]", "value": 4760, "unit": "nM"}, {"measurement": "IC50", "setting": "[3]", "value": 3550, "unit": "nM"}]}, {"smiles": "Clc1ccc(C2C=Cc3cc(Cl)cnc3O2)cc1", "note": "(stereo unspecified)", "values": [{"measurement": "IC50", "setting": "[1]", "value": 180, "unit": "nM"}, {"measurement": "IC50", "setting": "[2]", "value": 2300, "unit": "nM"}, {"measurement": "IC50", "setting": "[3]", "value": 470, "unit": "nM"}, {"measurement": "CGI", "setting": "[6]", "value": 9, "unit": "µM"}]}, {"smiles": "CS(=O)(=O)c1cnc2c(c1)CCC(c1ccc(Cl)c(Cl)c1)O2", "note": "(stereo unspecified)", "values": [{"measurement": "IC50", "setting": "[1]", "value": 470, "unit": "nM"}, {"measurement": "IC50", "setting": "[2]", "value": 140, "unit": "nM"}, {"measurement": "CGI", "setting": "[4]", "value": 56, "unit": "µM"}, {"measurement": "IC50", "setting": "[3]", "value": 10, "unit": "nM"}]}, {"smiles": "CSc1cnc2c(c1)CCC(c1ccc(Cl)c(Cl)c1)O2", "note": "(stereo unspecified)", "values": [{"measurement": "IC50", "setting": "[1]", "value": 120, "unit": "nM"}, {"measurement": "IC50", "setting": "[2]", "value": 150, "unit": "nM"}, {"measurement": "IC50", "setting": "[3]", "value": 30, "unit": "nM"}, {"measurement": "CGI", "setting": "[6]", "value": 15, "unit": "µM"}]}, {"smiles": "Clc1ccc(C2CCc3cc(Br)cnc3O2)cc1Cl", "note": "(stereo unspecified)", "values": [{"measurement": "IC50", "setting": "[1]", "value": 30, "unit": "nM"}, {"measurement": "Activity", "setting": "[7]", "value": "inactive"}, {"measurement": "IC50", "setting": "[2]", "value": 220, "unit": "nM"}, {"measurement": "Activity", "setting": "[8]", "value": "inactive"}, {"measurement": "CGI", "setting": "[4]", "value": 28, "unit": "µM"}, {"measurement": "IC50", "setting": "[3]", "value": 60, "unit": "nM"}]}, {"smiles": "CC1(c2ccc(Cl)c(Cl)c2)CCc2cc(Cl)cnc2O1", "note": "(stereo unspecified)", "values": [{"measurement": "IC50", "setting": "[1]", "value": 1090, "unit": "nM"}, {"measurement": "IC50", "setting": "[2]", "value": 580, "unit": "nM"}, {"measurement": "IC50", "setting": "[3]", "value": 400, "unit": "nM"}]}, {"smiles": "CS(=O)(=O)c1cnc2c(c1)CCC(c1ccc(Cl)cc1)O2", "note": "(stereo unspecified)", "values": [{"measurement": "IC50", "setting": "[1]", "value": 1420, "unit": "nM"}, {"measurement": "IC50", "setting": "[2]", "value": 1420, "unit": "nM"}, {"measurement": "IC50", "setting": "[3]", "value": 250, "unit": "nM"}]}, {"smiles": "Clc1ccc(C2=CCc3cc(Br)cnc3O2)cc1Cl", "values": [{"measurement": "IC50", "setting": "[2]", "value": 590, "unit": "nM"}, {"measurement": "IC50", "setting": "[3]", "value": 12900, "unit": "nM"}, {"measurement": "IC50", "setting": "[9]", "value": "> 14", "unit": "µM"}]}, {"smiles": "Brc1cnc2c(c1)C=CC(c1ccccc1)O2", "note": "(stereo unspecified)", "values": [{"measurement": "IC50", "setting": "[1]", "value": 1490, "unit": "nM"}, {"measurement": "IC50", "setting": "[10]", "value": "> 3.47", "unit": "µM"}, {"measurement": "IC50", "setting": "[9]", "value": "> 3.47", "unit": "µM"}]}, {"smiles": "Clc1ccc(C2CCc3cccnc3O2)cc1Cl", "note": "(stereo unspecified)", "values": [{"measurement": "IC50", "setting": "[1]", "value": 70, "unit": "nM"}, {"measurement": "IC50", "setting": "[2]", "value": 2180, "unit": "nM"}, {"measurement": "IC50", "setting": "[3]", "value": 640, "unit": "nM"}]}, {"smiles": "Clc1ccc(C2C=Cc3cc(Br)cnc3O2)cc1Cl", "note": "(stereo unspecified)", "values": [{"measurement": "IC50", "setting": "[1]", "value": 530, "unit": "nM"}, {"measurement": "IC50", "setting": "[2]", "value": 110, "unit": "nM"}, {"measurement": "IC50", "setting": "[3]", "value": 60, "unit": "nM"}, {"measurement": "CGI", "setting": "[6]", "value": 14, "unit": "µM"}]}, {"smiles": "Clc1cnc2c(c1)CCC(c1ccc(Cl)c(Cl)c1)O2", "note": "(stereo unspecified)", "values": [{"measurement": "IC50", "setting": "[1]", "value": 60, "unit": "nM"}, {"measurement": "IC50", "setting": "[2]", "value": 290, "unit": "nM"}, {"measurement": "CGI", "setting": "[4]", "value": 16, "unit": "µM"}, {"measurement": "IC50", "setting": "[3]", "value": 30, "unit": "nM"}]}]}
